In ChEMBL document CHEMBL1128546 (J Med Chem, 1995):

What was measured:
[1] = biological target: 5-hydroxytryptamine receptor 1D (Homo sapiens, UniProt P28221); experiment: Binding affinity to recombinant human 5-hydroxytryptamine 1D receptor alpha
In short: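 Binding to the cloned human receptor subtype. Values are Ki, given as the mean of one or two independent experiments, each run in duplicate.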

Oryctolagus cuniculus [2] = species: Oryctolagus cuniculus; experiment: Maximum vein contraction obtained relative to 5-hydroxytryptamine; assay type: functional
Oryctolagus cuniculus [3] = species: Oryctolagus cuniculus; experiment: The compound was tested for functional activity by measuring the contraction of saphenous vein from New Zealand white rabbit

5-hydroxytryptamine receptor 1D, sequence (P28221 whole entry): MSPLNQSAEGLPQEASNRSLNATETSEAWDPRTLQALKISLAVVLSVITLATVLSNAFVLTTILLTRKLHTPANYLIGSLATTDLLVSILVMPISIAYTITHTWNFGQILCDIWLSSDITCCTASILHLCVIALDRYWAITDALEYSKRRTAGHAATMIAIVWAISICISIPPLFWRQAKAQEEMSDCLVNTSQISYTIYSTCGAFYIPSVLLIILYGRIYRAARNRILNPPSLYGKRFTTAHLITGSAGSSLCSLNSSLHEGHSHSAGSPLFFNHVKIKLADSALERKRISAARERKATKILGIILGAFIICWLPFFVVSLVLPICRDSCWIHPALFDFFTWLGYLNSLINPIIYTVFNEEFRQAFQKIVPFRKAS

With CN(C)S(=O)(=O)Nc1ccc(N2CCN(C(=O)COc3ccc4[nH]cc(CCN)c4c3)CC2)cc1.Cl.O the Ki [1] was 0.26 nM, the Rel max (Oryctolagus cuniculus [2]) was 0.96 and the pD2 (Oryctolagus cuniculus [3]) was 7.2.
Work on NCCc1c[nH]c2ccc(OCCCCCC(=O)N3CCN(c4ccc([N+](=O)[O-])cc4)CC3)cc12 yielded a Ki [1] of 0.34 nM, a Rel max (Oryctolagus cuniculus [2]) of 0.73 and a pD2 (Oryctolagus cuniculus [3]) of 7.
NCCc1c[nH]c2ccc(OCC(=O)N3CCN(c4ccc([N+](=O)[O-])cc4)CC3)cc12 gave a Ki [1] of 0.42 nM, a Rel max (Oryctolagus cuniculus [2]) of 0.52 and a pD2 (Oryctolagus cuniculus [3]) of 6.12.
NCCc1c[nH]c2ccc(OCCCCC(=O)N3CCN(c4ccc(N)cc4)CC3)cc12 was tested, and the Ki [1] was 1.4 nM, the Rel max (Oryctolagus cuniculus [2]) was 0.73 and the pD2 (Oryctolagus cuniculus [3]) was 7.05.
For CN(C)CCc1c[nH]c2ccc(C[C@H]3COC(=O)N3)cc12 [ZOLMITRIPTAN], the Ki [1] was 0.92 nM, the Rel max (Oryctolagus cuniculus [2]) was 1.48 and the pD2 (Oryctolagus cuniculus [3]) was 6.13.
NCCc1c[nH]c2ccc(OCC(=O)N3CCN(c4ccc(N)cc4)CC3)cc12 gave a Ki [1] of 2.92 nM, a Rel max (Oryctolagus cuniculus [2]) of 0.83 and a pD2 (Oryctolagus cuniculus [3]) of 6.88.
With NCCc1c[nH]c2ccc(OCCCCCC(=O)N3CCN(c4ccc(N)cc4)CC3)cc12 the Ki [1] was 0.38 nM, the Rel max (Oryctolagus cuniculus [2]) was 0.79 and the pD2 (Oryctolagus cuniculus [3]) was 8.09.
For CS(=O)(=O)NCc1ccccc1N1CCN(C(=O)COc2ccc3[nH]cc(CCN)c3c2)CC1, the Ki [1] was 1.8 nM, the Rel max (Oryctolagus cuniculus [2]) was 0.93 and the pD2 (Oryctolagus cuniculus [3]) was 6.
CS(=O)(=O)Nc1ccc(N2CCN(C(=O)CCCCCOc3ccc4[nH]cc(CCN)c4c3)CC2)cc1 showed a Rel max (Oryctolagus cuniculus [2]) of 1.05 and a pD2 (Oryctolagus cuniculus [3]) of 8.33.
NCCc1c[nH]c2ccc(OCCCCC(=O)N3CCN(c4ccc([N+](=O)[O-])cc4)CC3)cc12 was tested, and the Ki [1] was 2.5 nM, the Rel max (Oryctolagus cuniculus [2]) was 0.71 and the pD2 (Oryctolagus cuniculus [3]) was 6.74.
Molecule CS(=O)(=O)NCc1ccc(N2CCN(C(=O)COc3ccc4[nH]cc(CCN)c4c3)CC2)cc1 has a Ki [1] of 1 nM, a Rel max (Oryctolagus cuniculus [2]) of 0.88 and a pD2 (Oryctolagus cuniculus [3]) of 6.92.
With Cc1ccccc1N1CCN(C(=O)COc2ccc3[nH]cc(CCN)c3c2)CC1 the Rel max (Oryctolagus cuniculus [2]) was 1.01 and the pD2 (Oryctolagus cuniculus [3]) was 5.86.
NCCc1c[nH]c2ccc(OCCCC(=O)N3CCN(c4ccc([N+](=O)[O-])cc4)CC3)cc12 showed a Ki [1] of 1.2 nM, a Rel max (Oryctolagus cuniculus [2]) of 1.06 and a pD2 (Oryctolagus cuniculus [3]) of 6.91.
In the case of NCCc1c[nH]c2ccc(OCC(=O)N3CCN(c4ccccc4CN)CC3)cc12, the Ki [1] is reported as 6.9 nM, the Rel max (Oryctolagus cuniculus [2]) is reported as 0.9 and the pD2 (Oryctolagus cuniculus [3]) is reported as 6.52.
NCCc1c[nH]c2ccc(OCC(=O)N3CCN(c4ccccc4)CC3)cc12 was tested, and the Ki [1] was 1.2 nM, the Rel max (Oryctolagus cuniculus [2]) was 0.68 and the pD2 (Oryctolagus cuniculus [3]) was 7.63.
CS(=O)(=O)Nc1ccc(N2CCN(C(=O)COc3ccc4[nH]cc(CCN)c4c3)CC2)cc1 showed a Ki [1] of 0.56 nM, a Rel max (Oryctolagus cuniculus [2]) of 1.21 and a pD2 (Oryctolagus cuniculus [3]) of 7.62.
With N#Cc1ccccc1N1CCN(C(=O)COc2ccc3[nH]cc(CCN)c3c2)CC1 the Ki [1] was 0.92 nM, the Rel max (Oryctolagus cuniculus [2]) was 1.22 and the pD2 (Oryctolagus cuniculus [3]) was 7.42.
CNS(=O)(=O)Cc1ccc2[nH]cc(CCN(C)C)c2c1 gave a Rel max (Oryctolagus cuniculus [2]) of 1.26 and a pD2 (Oryctolagus cuniculus [3]) of 5.75.
NCCc1c[nH]c2ccc(O)cc12 [SEROTONIN] gave a Rel max (Oryctolagus cuniculus [2]) of 1.
Molecule NCCc1c[nH]c2ccc(OCC(=O)N3CCN(c4ccccc4[N+](=O)[O-])CC3)cc12 has a Ki [1] of 0.58 nM, a Rel max (Oryctolagus cuniculus [2]) of 0.87 and a pD2 (Oryctolagus cuniculus [3]) of 6.33.
Work on CC(=O)Nc1ccc(N2CCN(C(=O)COc3ccc4[nH]cc(CCN)c4c3)CC2)cc1 yielded a Rel max (Oryctolagus cuniculus [2]) of 1.01 and a pD2 (Oryctolagus cuniculus [3]) of 6.67.
NCCc1c[nH]c2ccc(OCC(=O)N3CCN(c4ccc(CN)cc4)CC3)cc12 showed a Ki [1] of 0.93 nM, a Rel max (Oryctolagus cuniculus [2]) of 0.92 and a pD2 (Oryctolagus cuniculus [3]) of 6.8.
NCCc1c[nH]c2ccc(OCC(=O)N3CCN(c4ccc(NC(=O)c5ccccc5)cc4)CC3)cc12 showed a Ki [1] of 1.7 nM, a Rel max (Oryctolagus cuniculus [2]) of 0.9 and a pD2 (Oryctolagus cuniculus [3]) of 7.31.
Work on CN(C)CCc1c[nH]c2ccc(Cn3cncn3)cc12 [RIZATRIPTAN] yielded a Rel max (Oryctolagus cuniculus [2]) of 1.42 and a pD2 (Oryctolagus cuniculus [3]) of 6.15.
